Assay results published in ChEMBL document CHEMBL4251591, “Primaquine hybrids as promising antimycobacterial and antimalarial agents” (Eur J Med Chem, 2018).
pIC50: −log10 of the molar value. Values after ≈ are worked out from the molar mass of the structure shown.

How the values were obtained:
[1] = system: Mycobacterium avium; assay: Antimycobacterial activity against Mycobacterium avium subsp. paratuberculosis CIT03 clinical isolate after 11 days by Alamar Blue assay; assay type: functional; settings: CIT03, 264 h
[2] = system: L6; assay: Cytotoxicity against rat L6 cells after 70 hrs by Alamar Blue-based assay; assay type: cell-based; settings: L6, 70 h
How it was run: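 Rat skeletal myoblast L-6 cells, 4000 per well, in RPMI 1640 with 10% FBS and L-glutamine. Eleven 3-fold serial dilutions spanning 100 to 0.002 were tested for 70 h. Alamar Blue was then added for 2 h and fluorescence read at ex 536 / em 588 nm. IC50 came from linear regression of sigmoid curves, averaged over two replicate experiments, with podophyllotoxin as control.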

[3] = system: Mycobacterium tuberculosis; assay: Antimycobacterial activity against Mycobacterium tuberculosis H37Ra ATCC 25177 after 7 days by Alamar Blue assay; assay type: functional; settings: H37Ra ATCC 25177, 168 h
How it was run: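 Log-phase culture washed and resuspended in supplemented Middlebrook 7H9GC broth, adjusted to McFarland No. 1, then diluted 1:20. Equal volumes of culture and DMSO-prepared compound dilutions were tested in duplicate for 7 days. 10% AlamarBlue was added, with 570/600 nm readings for background and after 24 h reincubation. Blue meant no growth, pink meant growth. MIC was the lowest concentration without visible growth.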

[4] = system: Mycobacterium avium complex sp.; assay: Antimycobacterial activity against Mycobacterium avium complex CIT19/06 clinical isolate after 5 days by Alamar Blue assay; assay type: functional; settings: CIT19/06, 120 h
[5] = system: Plasmodium berghei; assay: Antimalarial activity against liver stage of firefly luciferase-expressing Plasmodium berghei infected in human HuH7 cells measured after 48 hrs post parasite addition by luciferase-based luminescence assay; assay type: functional, organism-based; settings: Huh-7, 48 h
How it was run: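 HuH7 hepatoma cells seeded at 1.0 × 10^4 per well the day before infection. Drug-containing medium was added 1 h before 1.0 × 10^4 sporozoites, followed by centrifugation at 1800 × g for 5 min. Infection load was read by bioluminescence 48 h later, and host viability by CellTiter-Blue. IC50 came from nonlinear regression of normalized dose-response curves.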

Compound | MIC [1] | IC50 [2] | MIC [3] | MIC [4] | pIC50 [5]
COc1cc(NC(C)CCCNC(=O)Nc2cccc(O)c2)c2ncccc2c1 (centres undefined) | 16 µg/mL (≈ 40.6 µM) | 38 µg/mL (≈ 96.3 µM) | 8 µg/mL (≈ 20.3 µM) | 16 µg/mL (≈ 40.6 µM) | –
COc1cc(NC(C)CCCNC(=O)Nc2cccc(F)c2)c2ncccc2c1 (centres undefined) | 4 µg/mL (≈ 10.1 µM) | 9.18 µg/mL (≈ 23.2 µM) | 2 µg/mL (≈ 5.04 µM) | 8 µg/mL (≈ 20.2 µM) | –
COc1cc(NC(C)CCCNC(=O)NNC(=O)Nc2ccc(O)cc2)c2ncccc2c1 (centres undefined) | 128 µg/mL (≈ 283 µM) | – | 128 µg/mL (≈ 283 µM) | 256 µg/mL (≈ 566 µM) | –
COc1cc(NC(C)CCCNC(=O)NNC(=O)Nc2cccc(C(F)(F)F)c2)c2ncccc2c1 (centres undefined) | 128 µg/mL (≈ 254 µM) | – | 128 µg/mL (≈ 254 µM) | 128 µg/mL (≈ 254 µM) | –
COc1cc(NC(C)CCCNC(=O)Nc2ccc(F)cc2)c2ncccc2c1 (centres undefined) | 16 µg/mL (≈ 40.4 µM) | 9.3 µg/mL (≈ 23.5 µM) | 8 µg/mL (≈ 20.2 µM) | 16 µg/mL (≈ 40.4 µM) | –
COc1cc(NC(C)CCCNC(=O)Nc2ccc(Cl)cc2)c2ncccc2c1 (centres undefined) | 32 µg/mL (≈ 77.5 µM) | – | 16 µg/mL (≈ 38.7 µM) | 64 µg/mL (≈ 155 µM) | –
COc1cc(NC(C)CCCNC(=O)/C=C/c2cc(C(F)(F)F)cc(C(F)(F)F)c2)c2ncccc2c1 (centres undefined) | 16 µg/mL (≈ 30.4 µM) | – | 16 µg/mL (≈ 30.4 µM) | 64 µg/mL (≈ 122 µM) | 5.62
COc1cc(NC(C)CCCNC(=O)/C=C/c2ccc(OC)c(OC)c2)c2ncccc2c1 (centres undefined) | 128 µg/mL (≈ 285 µM) | > 100 µg/mL | 128 µg/mL (≈ 285 µM) | 256 µg/mL (≈ 569 µM) | –
COc1cc(NC(C)CCCNC(=O)NNC(=O)NCCc2ccccc2)c2ncccc2c1 (centres undefined) | 128 µg/mL (≈ 276 µM) | – | 128 µg/mL (≈ 276 µM) | 256 µg/mL (≈ 551 µM) | –
COc1cc(NC(C)CCCNC(=O)/C(C)=C/c2ccccc2)c2ncccc2c1 (centres undefined) | – | > 100 µg/mL | – | – | 6.14
COc1cc(NC(C)CCCNC(=O)/C=C/c2cccc(C(F)(F)F)c2)c2ncccc2c1 (centres undefined) | 32 µg/mL (≈ 69.9 µM) | – | 32 µg/mL (≈ 69.9 µM) | 128 µg/mL (≈ 280 µM) | –
COc1cc(NC(C)CCCNC(=O)NNC(=O)NCc2ccccc2)c2ncccc2c1 (centres undefined) | 128 µg/mL (≈ 284 µM) | – | 128 µg/mL (≈ 284 µM) | 256 µg/mL (≈ 568 µM) | –
COc1cc(NC(C)CCCNC(=O)/C=C/c2ccc(C(F)(F)F)cc2)c2ncccc2c1 (centres undefined) | 64 µg/mL (≈ 140 µM) | – | 32 µg/mL (≈ 69.9 µM) | 128 µg/mL (≈ 280 µM) | –
COc1cc(NC(C)CCCNC(=O)/C=C/c2cc(OC)c(OC)c(OC)c2)c2ncccc2c1 (centres undefined) | 256 µg/mL (≈ 534 µM) | > 100 µg/mL | 256 µg/mL (≈ 534 µM) | 256 µg/mL (≈ 534 µM) | –
COc1cc(NC(C)CCCNC(=O)/C=C/c2ccccc2F)c2ncccc2c1 (centres undefined) | 64 µg/mL (≈ 157 µM) | 1.5 µg/mL (≈ 3.68 µM) | 32 µg/mL (≈ 78.5 µM) | 128 µg/mL (≈ 314 µM) | –
COc1cc(NC(C)CCCNC(=O)/C=C/c2ccc3c(c2)OCO3)c2ncccc2c1 (centres undefined) | 64 µg/mL (≈ 148 µM) | – | 64 µg/mL (≈ 148 µM) | 64 µg/mL (≈ 148 µM) | –
COc1cc(NC(C)CCCNC(=O)NNC(=O)NC(c2ccccc2)(c2ccccc2)c2ccccc2)c2ncccc2c1 (centres undefined) | 128 µg/mL (≈ 212 µM) | > 65 µg/mL | 128 µg/mL (≈ 212 µM) | 128 µg/mL (≈ 212 µM) | –
COc1cc(NC(C)CCCNC(=O)NNC(=O)Nc2cccc(Br)c2)c2ncccc2c1 (centres undefined) | 128 µg/mL (≈ 248 µM) | 20 µg/mL (≈ 38.8 µM) | 128 µg/mL (≈ 248 µM) | 256 µg/mL (≈ 497 µM) | 6.74
COc1cc(NC(C)CCCNC(=O)NC2CCCCC2)c2ncccc2c1 (centres undefined) | 16 µg/mL (≈ 41.6 µM) | – | 16 µg/mL (≈ 41.6 µM) | 32 µg/mL (≈ 83.2 µM) | –
COc1cc(NC(C)CCCNC(=O)NC2CCCC2)c2ncccc2c1 (centres undefined) | 16 µg/mL (≈ 43.2 µM) | – | 16 µg/mL (≈ 43.2 µM) | 32 µg/mL (≈ 86.4 µM) | –
COc1cc(NC(C)CCCNC(=O)NCc2ccncc2)c2ncccc2c1 (centres undefined) | 32 µg/mL (≈ 81.3 µM) | – | 32 µg/mL (≈ 81.3 µM) | 32 µg/mL (≈ 81.3 µM) | –
COc1cc(NC(C)CCCNC(=O)NCCO)c2ncccc2c1 (centres undefined) | 64 µg/mL (≈ 185 µM) | – | 32 µg/mL (≈ 92.4 µM) | 64 µg/mL (≈ 185 µM) | –
COc1cc(NC(C)CCCNC(=O)NCCCO)c2ncccc2c1 (centres undefined) | 64 µg/mL (≈ 178 µM) | – | 64 µg/mL (≈ 178 µM) | 64 µg/mL (≈ 178 µM) | –
O=C(O)c1cn(C2CC2)c2cc(N3CCNCC3)c(F)cc2c1=O [CIPROFLOXACIN] | – | – | 16 µg/mL (≈ 48.3 µM) | – | –
NNC(=O)c1ccncc1 [ISONIAZID] | > 256 µg/mL | – | 5 µg/mL (≈ 36.5 µM) | > 256 µg/mL | –
COc1cc([C@@H]2c3cc4c(cc3[C@H](O)[C@H]3COC(=O)[C@H]23)OCO4)cc(OC)c1OC [PODOFILOX] | – | 0.007 µg/mL (≈ 0.0169 µM) | – | – | –
COc1cc(NC(C)CCCN)c2ncccc2c1.O=P(O)(O)O.O=P(O)(O)O (centres undefined) [PRIMAQUINE PHOSPHATE] | 32 µg/mL | – | 32 µg/mL | 32 µg/mL | –
CO[C@H]1/C=C/O[C@@]2(C)Oc3c(C)c(O)c4c(O)c(c(/C=N/N5CCN(C)CC5)c(O)c4c3C2=O)NC(=O)/C(C)=C\C=C\[C@H](C)[C@H](O)[C@@H](C)[C@@H](O)[C@@H](C)[C@H](OC(C)=O)[C@@H]1C [RIFAMPIN] | 90 µg/mL (≈ 109 µM) | – | 8 µg/mL (≈ 9.72 µM) | 30 µg/mL (≈ 36.5 µM) | –
